# Measured values collected from several papers.
# Lines come from different studies, so protocols differ.
SMILES,cell line,observed,action,technique,time,IC50
O=C1CCCCC1C1C2C=CC=CC1C(C1CC1)=C2 (stereo not drawn),U-937,cell growth or viability,,flow cytometry,,41 nM
CCc1c2c(nc3ccc(O)cc13)-c1cc3c(c(=O)n1C2)COC(=O)[C@]3(O)CC,HCCLM3,cell growth or viability,,MTT,72 h,3080 nM
COc1ccccc1-c1c(C(F)(F)F)oc2cc(OC(=O)c3ccccc3)ccc2c1=O,human Neutrophil,cell migration,inhibitor,,,120 nM
COc1ccc(-c2cncc(N[C@@H](C)c3cccc(NC(=O)c4cncc(C)c4)c3)n2)cc1OC,NCI-H1703,cell growth or viability,,ATP luminescence,72 h,32 nM
COC(=O)CCC1=CC2C=CC=CC1C2C1CCCCC1=O (stereo not drawn),U-937,cell growth or viability,,flow cytometry,,171 nM
COc1ccccc1-c1c(C)oc2cc(OC(=O)c3cccs3)ccc2c1=O,human Neutrophil,cell migration,inhibitor,,,320 nM
CC(C)C[C@H](NC(=O)[C@H](Cc1ccccc1)NC(=O)c1cnccn1)B(O)O,EFO-27,cell growth or viability,,ATP luminescence,,21 nM
O=C1CCCCC1C1C2C=CC=CC1C(CCCCOC1CCCCO1)=C2 (stereo not drawn),U-937,cell growth or viability,,flow cytometry,,143 nM
COc1ccccc1-c1c(C(F)(F)F)oc2cc(OC(=O)C3CC3)ccc2c1=O,human Neutrophil,cell migration,inhibitor,,,360 nM
COc1ccc(-c2cc(-c3ccc4oc(=O)cc(C)c4c3O)nc(N)n2)cc1,KB,cell growth or viability,,MTT,72 h,> 128 µg/mL
O=C(N/N=C/c1c(O)ccc2ccccc12)c1cc(-c2ccc3ccccc3c2)n[nH]1,UACC-903,cell growth or viability,,MTS,24 h,19500 nM
Cc1oc2cc(OC(=O)c3ccco3)ccc2c(=O)c1-c1ccccc1,human Neutrophil,cell migration,inhibitor,,,880 nM
"Cl.Oc1cccc2c1[nH]c1c(C3=CC4(O)CC/C=C\CCCCN5CCC3C3(CC6/C=C\CCCCN6C43)C5)nccc12 (single isomer, unassigned; (+))",KB,cell growth or viability,,neutral red,48 h,0.69 µg/mL
Cc1cc(=O)oc2ccc(-c3cc(-c4ccc(Cl)cc4)nc(N)n3)c(O)c12,KB,cell growth or viability,,MTT,72 h,25.6 µg/mL
Oc1ccc(/C=C/c2cc(O)cc(O)c2)cc1,J774,cell growth or viability,,resazurin,48 h,162000 nM
COc1ccc(C=CC(=O)c2ccc(F)cc2)cc1OC,J774,cell growth or viability,,MTT,24 h,100 µg/mL
Cc1cc(=O)oc2ccc(-c3cc(-c4cccs4)nc(N)n3)c(O)c12,KB,cell growth or viability,,MTT,72 h,> 128 µg/mL
COc1cc(Nc2nccc(-c3cnn4nc(OC)ccc34)n2)cc(C(F)(F)F)c1,NCI-H1703,cell growth or viability,,ATP luminescence,,220 nM
COc1cc(O)c(CC=C(C)C)c(O)c1C(=O)/C=C/c1ccc(O)cc1,J774,cell growth or viability,,resazurin,48 h,60800 nM
COc1ccccc1-c1c(C(F)(F)F)oc2cc(OC(=O)c3ccco3)ccc2c1=O,human Neutrophil,cell migration,inhibitor,,,180 nM
N#CCCC1=CC2C=CC=CC1C2C1CCCCC1=O (stereo not drawn),U-937,cell growth or viability,,flow cytometry,,81 nM
COc1ccccc1-c1c(C)oc2cc(OC(=O)c3ccco3)ccc2c1=O,human Neutrophil,cell migration,inhibitor,,,430 nM
Cc1cc(=O)oc2ccc(-c3cc(-c4ccccc4)nc(N)n3)c(O)c12,KB,cell growth or viability,,MTT,72 h,> 128 µg/mL
Nc1ncc(-c2cnn(C3CCNCC3)c2)cc1-c1nnc(CC2CC2)o1,U-937,cell growth or viability,,trypan blue,72 h,380 nM
Oc1ccc(Nc2nc(-c3ccc(Cl)cc3)cs2)cc1,UACC-903,cell growth or viability,,MTS,24 h,> 100000 nM
CCCCCC/C=C1\CC2C=CC=CC1C2C1CCCCC1=O (stereo not drawn),U-937,cell growth or viability,,flow cytometry,,34 nM
COc1ccc(C(=O)C=Cc2ccc(OC)c(OC)c2)cc1,J774,cell growth or viability,,MTT,24 h,100 µg/mL
